Calls of active or inactive are those of the source. No cut-off for these calls is given here.
Key:
[1] = molecular target: Apoptosis regulator Bcl-2 (Homo sapiens, UniProt P10415); experiment: Binding affinity to BCL2
[2] = tested on: Eu-Myc; experiment: Induction of apoptosis in mouse Eu-Myc cells overexpressing MCL1 assessed as inhibition of colony formation at 1 uM; type: functional, cell-based
[3] = tested on: Eu-Myc; experiment: Induction of apoptosis in mouse Eu-Myc cells overexpressing BCL2 assessed as inhibition of colony formation at 1 uM; type: functional, cell-based
[4] = tested on: Eu-Myc; experiment: Induction of apoptosis in mouse Eu-Myc cells overexpressing A1 assessed as inhibition of colony formation at 1 uM; type: functional, cell-based
[5] = tested on: KB; experiment: Cytotoxicity against BCL2 overexpressing human KB cells transfected with MCL1 siRNA assessed as annexin 5 reactivity at 0.5 uM after 72 hrs by flow cytometry; type: functional
[6] = tested on: KB; experiment: Cytotoxicity against BCL2 overexpressing human KB cells transfected with MCL1 siRNA assessed as propidium iodide uptake at 0.5 uM after 72 hrs by flow cytometry; type: functional
[7] = tested on: KB; experiment: Cytotoxicity in human KB cells overexpressing BCL2 at 0.1 uM; type: functional, cell-based
[8] = tested on: KB; experiment: Cytotoxicity in human KB cells overexpressing BCL2 at 0.5 uM; type: functional, cell-based
[9] = tested on: KB; experiment: Cytotoxicity in human siRNA-mediated-MCL1-kncok down KB cells overexpressing BCL2 at 0.5 uM; type: functional, cell-based
[10] = tested on: KB; experiment: Cytotoxicity against BCL2 overexpressing human KB cells transfected with luciferase siRNA assessed as propidium iodide uptake at 0.5 uM after 72 hrs by flow cytometry; type: functional
[11] = tested on: KB; experiment: Cytotoxicity against BCL2 overexpressing human KB cells transfected with luciferase siRNA assessed as annexin 5 uptake at 0.5 uM after 72 hrs by flow cytometry; type: functional
[12] = tested on: KB; experiment: Depletion of cytochrome c in mitochondria of human KB cells at 2.0 uM; type: functional, cell-based
Outline: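 Mitochondria isolated from KB cells were incubated 30 min at 37°C with DMSO or compound, then reisolated. Mitochondrial pellet and post-mitochondrial supernatant were analysed by SDS/PAGE and cytochrome c immunoblot, with actin and a control protein as loading controls.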

[13] = tested on: Saccharomyces cerevisiae; experiment: Growth inhibition of Saccharomyces cerevisiae W301; type: functional, organism-based
Outline: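 W301 yeast transformed with BCL-family/BAX/BAK or control vectors, then grown in synthetic complete medium with 2% raffinose and 2% galactose. Seeded at 0.01 OD units and shaken 48 h at 30°C. Compound or vehicle was added to growth medium with final DMSO 0.67%. Cell density was the read-out, and IC50 values were recorded.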

Chain of Apoptosis regulator Bcl-2 (P10415 whole entry): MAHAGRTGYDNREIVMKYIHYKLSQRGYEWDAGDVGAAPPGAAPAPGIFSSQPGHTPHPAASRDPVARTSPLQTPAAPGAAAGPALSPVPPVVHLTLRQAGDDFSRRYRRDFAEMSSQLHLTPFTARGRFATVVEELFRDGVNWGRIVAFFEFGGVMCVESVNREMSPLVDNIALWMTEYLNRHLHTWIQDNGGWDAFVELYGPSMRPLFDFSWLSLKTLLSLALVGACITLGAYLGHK

Compound: O=C(O[C@@H]1Cc2c(O)cc(O)cc2O[C@@H]1c1ccc(O)c(O)c1)c1cc(O)c(O)c(O)c1 [EPICATECHIN GALLATE]
- Ki [1]: 229 nM

Compound: CN(C)CC[C@H](CSc1ccccc1)Nc1ccc(S(=O)(=O)NC(=O)c2ccc(N3CCN(Cc4ccccc4-c4ccc(Cl)cc4)CC3)cc2)cc1[N+](=O)[O-] [ABT 737]
- Activity [2]: inactive
- Activity [3]: Active
- Activity [4]: inactive
- Activity [5]: 58%
- Activity [6]: 72%
- Activity [7]: inactive
- Activity [8]: inactive
- Activity [9]: Active
- Activity [10]: 9%
- Activity [11]: 8%

Compound: CC[C@H](C)[C@H](NC(=O)[C@H](CC(N)=O)NC(=O)[C@H](CCCNC(=N)N)NC(=O)[C@@H](NC(=O)[C@@H](NC(=O)[C@H](CC(=O)O)NC(=O)[C@@H](N)CCC(=O)O)[C@@H](C)CC)[C@@H](C)CC)C(=O)N[C@@H](C)C(=O)N[C@@H](CCCNC(=N)N)C(=O)N[C@@H](Cc1cnc[nH]1)C(=O)N[C@@H](CC(C)C)C(=O)N[C@@H](C)C(=O)N[C@@H](CCC(N)=O)C(=O)N[C@H](C(=O)NCC(=O)N[C@@H](CC(=O)O)C(=O)N[C@@H](CO)C(=O)N[C@@H](CCSC)C(=O)N[C@@H](CC(=O)O)C(=O)N[C@@H](CCCNC(=N)N)C(=O)O)C(C)C
- Activity [12]: Active

Compound: COC(=O)NC(CCSC)C(=O)Oc1ccc(Nc2nc3c(s2)C(=O)c2ccccc2C3=O)cc1 (configuration not stated)
- Ki [1]: 1290 nM

Compound: CCCC[C@H]1C(=O)O[C@H](C)[C@H](NC(=O)c2cccc(NC=O)c2O)C(=O)O[C@@H](C)[C@@H]1OC(=O)CC(C)C [ANTIMYCIN A3]
- Ki [1]: 832 nM

Compound: CC[C@@]1(O)C(=O)OCc2c1cc1n(c2=O)Cc2cc3ccccc3nc2-1 [CAMPTOTHECIN]
- IC50 [13]: > 200000 nM

Compound: Oc1cc(O)c2c(c1)O[C@H](c1ccc(O)c(O)c1)[C@H](O)C2 [CATECHIN]
- Ki [1]: > 100000 nM

Compound: Oc1cc(O)c2c(c1)O[C@H](c1cc(O)c(O)c(O)c1)[C@H](O)C2 [EPIGALLOCATECHIN]
- Ki [1]: > 100000 nM
